Measured values published in ChEMBL document CHEMBL4422685, “Design, synthesis and evaluation of a series of 5-methoxy-2,3-naphthalimide derivatives as AcrB inhibitors for the reversal of bacterial resistance” (Bioorg Med Chem Lett, 2019).
The source made the active and inactive calls. No cut-off for these calls is given here.

Assays:
[1] = target: T1, Multidrug efflux pump subunit AcrB (Escherichia coli (strain K12)) (UniProt P31224); test: Inhibition of AcrB in wild-type drug-resistant Escherichia coli […] assessed as potentiation of chloramphenicol-induced antimicrobial activity by measuring chloramphenicol MIC at 128 ug/ml by checkerboard titration method (Rvb =16 ug/ml)
T1 sequence (whole entry): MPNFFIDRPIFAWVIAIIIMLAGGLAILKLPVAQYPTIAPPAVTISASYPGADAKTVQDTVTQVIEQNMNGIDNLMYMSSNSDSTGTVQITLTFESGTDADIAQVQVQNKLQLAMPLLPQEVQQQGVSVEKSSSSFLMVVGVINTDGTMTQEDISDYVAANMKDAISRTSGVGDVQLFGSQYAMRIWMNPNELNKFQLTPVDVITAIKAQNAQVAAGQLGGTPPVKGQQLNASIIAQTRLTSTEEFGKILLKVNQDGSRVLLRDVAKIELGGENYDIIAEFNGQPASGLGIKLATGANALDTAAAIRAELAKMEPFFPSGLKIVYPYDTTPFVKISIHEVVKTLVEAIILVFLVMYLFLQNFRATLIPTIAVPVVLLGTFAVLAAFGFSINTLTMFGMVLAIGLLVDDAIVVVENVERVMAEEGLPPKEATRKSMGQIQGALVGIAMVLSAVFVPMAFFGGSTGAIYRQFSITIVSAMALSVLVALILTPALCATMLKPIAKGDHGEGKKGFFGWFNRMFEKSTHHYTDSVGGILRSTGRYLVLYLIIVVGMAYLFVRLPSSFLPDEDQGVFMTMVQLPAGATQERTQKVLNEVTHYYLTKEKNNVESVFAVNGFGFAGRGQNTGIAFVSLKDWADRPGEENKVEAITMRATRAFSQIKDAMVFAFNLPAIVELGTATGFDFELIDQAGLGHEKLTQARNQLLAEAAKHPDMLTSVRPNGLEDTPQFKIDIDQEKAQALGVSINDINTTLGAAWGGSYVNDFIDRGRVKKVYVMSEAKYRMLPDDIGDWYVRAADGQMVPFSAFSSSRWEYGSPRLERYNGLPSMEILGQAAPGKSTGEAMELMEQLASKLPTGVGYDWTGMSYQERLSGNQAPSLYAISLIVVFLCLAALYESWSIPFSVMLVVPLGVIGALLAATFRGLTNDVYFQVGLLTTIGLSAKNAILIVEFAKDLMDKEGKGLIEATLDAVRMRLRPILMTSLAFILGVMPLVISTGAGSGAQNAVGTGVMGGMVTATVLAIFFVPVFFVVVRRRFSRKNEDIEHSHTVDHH

[2] = target: T1, Multidrug efflux pump subunit AcrB (Escherichia coli (strain K12)); test: Inhibition of AcrB in wild-type drug-resistant Escherichia coli […] assessed as potentiation of erythromycin-induced antimicrobial activity by measuring erythromycin MIC at 16 ug/ml by checkerboard titration method (reference value: 64 ug/ml)
[3] = target: T1, Multidrug efflux pump subunit AcrB (Escherichia coli (strain K12)); test: Inhibition of AcrB in wild-type drug-resistant Escherichia coli […] assessed as potentiation of chloramphenicol-induced antimicrobial activity by measuring chloramphenicol MIC at 32 ug/ml by checkerboard titration method (Rvb =16 ug/ml)
[4] = target: T1, Multidrug efflux pump subunit AcrB (Escherichia coli (strain K12)); test: Inhibition of AcrB in wild-type drug-resistant Escherichia coli […] assessed as potentiation of levofloxacin-induced antimicrobial activity by measuring levofloxacin MIC at 128 ug/ml by checkerboard titration method (reference value: 0.063 ug/ml)
[5] = target: T1, Multidrug efflux pump subunit AcrB (Escherichia coli (strain K12)); test: Inhibition of AcrB in wild-type drug-resistant Escherichia coli […] assessed as reduction in glucose-induced nile red efflux at 50 uM by fluorescence assay
Procedure, shortened: (§1)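 E. coli cells (wild-type resistant with active pump, acrB-deleted, or wild-type plus compound) preloaded with Nile Red before fluorescence recording. Efflux triggered at 100 s by adding 0.2% glucose. Fluorescence traces followed; experiments with different cell batches on three different days.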

[6] = target: T1, Multidrug efflux pump subunit AcrB (Escherichia coli (strain K12)); test: Inhibition of AcrB in wild-type drug-resistant Escherichia coli BW2113 assessed as potentiation of chloramphenicol-induced antimicrobial activity by measuring chloramphenicol MIC at 16 ug/ml by checkerboard titration method (Rvb =16 ug/ml)
Escherichia coli [7] = test: Induction of Escherichia coli outer membrane permeabilization assessed as increase in nitrocefin hydrolysis at 128 ug/ml by spectroscopic method; assay type: organism-based
[8] = target: T1, Multidrug efflux pump subunit AcrB (Escherichia coli (strain K12)); test: Inhibition of AcrB in wild-type drug-resistant Escherichia coli […] assessed as reduction in glucose-induced nile red efflux at 500 uM by fluorescence assay; procedure, shortened: as §1
[9] = target: T1, Multidrug efflux pump subunit AcrB (Escherichia coli (strain K12)); test: Inhibition of AcrB in wild-type drug-resistant Escherichia coli […] assessed as reduction in glucose-induced nile red efflux at 200 uM by fluorescence assay; procedure, shortened: as §1
Escherichia coli [10] = test: Induction of Escherichia coli outer membrane permeabilization assessed as increase in nitrocefin hydrolysis at 32 ug/ml by spectroscopic method; assay type: organism-based
HeLa = test: Cytotoxicity against human HeLa cells after 48 hrs by MTT assay; assay type: cell-based
Procedure, shortened: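 MTT-based viability assay on human cervical cancer HeLa cells, 48 h exposure; IC50 derived.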

[11] = target: T1, Multidrug efflux pump subunit AcrB (Escherichia coli (strain K12)); test: Inhibition of AcrB in wild-type drug-resistant Escherichia coli […] assessed as reduction in glucose-induced nile red efflux at 100 uM by fluorescence assay; procedure, shortened: as §1
Escherichia coli [12] = test: Disruption of Escherichia coli inner membrane integrity at 8 ug/ml after 10 mins by DiOC2(3) probe based fluorescence assay; assay type: ADME, organism-based; details: in vivo
Procedure, shortened: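 Bacterial suspensions pre-exposed to compound for 10 min, then DiOC2(3) added and fluorescence followed to plateau. Cells re-energized with 0.5% glucose; membrane potential (inside negative) read as fluorescence rise to plateau, then collapsed with the proton ionophore CCCP. Untreated cells run alongside.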

Escherichia coli [13] = test: Induction of Escherichia coli outer membrane permeabilization assessed as increase in nitrocefin hydrolysis at 8 ug/ml by spectroscopic method; assay type: organism-based
[14] = target: T1, Multidrug efflux pump subunit AcrB (Escherichia coli (strain K12)); test: Inhibition of AcrB in wild-type drug-resistant Escherichia coli […] assessed as potentiation of levofloxacin-induced antimicrobial activity by fold reduction in levofloxacin MIC at 16 to 32 ug/ml by checkerboard titration method relative to levofloxacin alone
[15] = target: T1, Multidrug efflux pump subunit AcrB (Escherichia coli (strain K12)); test: Inhibition of AcrB in wild-type drug-resistant Escherichia coli […] assessed as reduction in glucose-induced nile red efflux at 100 to 200 uM by fluorescence assay; procedure, shortened: as §1

Structure (SMILES) | MIC [1] | MIC [2] | MIC [3] | MIC [4] | inhibition [5] | MIC [6] | Activity (Escherichia coli [7]) | inhibition [8] | inhibition [9] | Activity (Escherichia coli [10]) | IC50 (HeLa) | inhibition [11] | Activity (Escherichia coli [12]) | Activity (Escherichia coli [13]) | fold change (FC) [14] | inhibition [15]
COc1cccc2cc3c(cc12)C(=O)N(c1ccccc1Cl)C3=O | 16 µg/mL | 64 µg/mL | 16 µg/mL | 0.063 µg/mL | Active | 16 µg/mL | Non-Toxic |  |  |  |  |  |  |  |  | 
COc1cccc2cc3c(cc12)C(=O)N(C(C)C)C3=O | 8 µg/mL | 32 µg/mL | 8 µg/mL | 0.0313 µg/mL |  | 8 µg/mL | Non-Toxic | 100% | Active |  |  |  |  |  |  | 
CCCCCCN1C(=O)c2cc3cccc(OC)c3cc2C1=O | 8 µg/mL | 32 µg/mL | 16 µg/mL | 0.0313 µg/mL | 100% | 16 µg/mL | Non-Toxic |  |  |  |  |  |  |  |  | 
COc1cccc2cc3c(cc12)C(=O)N(C)C3=O | 16 µg/mL | 64 µg/mL | 16 µg/mL | 0.0313 µg/mL |  | 16 µg/mL |  | 100% | Active | Non-Toxic |  |  |  |  |  | 
CCc1ccccc1N1C(=O)c2cc3cccc(OC)c3cc2C1=O | 8 µg/mL | 64 µg/mL | 16 µg/mL | 0.0313 µg/mL | Active | 16 µg/mL | Non-Toxic |  |  |  | > 64 µg/mL |  |  |  |  | 
COc1ccc(CN2C(=O)c3cc4cccc(OC)c4cc3C2=O)cc1 | 16 µg/mL | 32 µg/mL | 16 µg/mL | 0.063 µg/mL |  | 16 µg/mL |  |  |  |  |  | Active | Non-Toxic | Non-Toxic |  | 
CCCCCN1C(=O)c2cc3cccc(OC)c3cc2C1=O | 4 µg/mL | 64 µg/mL | 8 µg/mL | 0.0313 µg/mL |  | 16 µg/mL | Non-Toxic |  |  |  | > 64 µg/mL | Active |  |  |  | 
COc1cccc2cc3c(cc12)C(=O)N(Cc1ccccc1)C3=O | 8 µg/mL | 32 µg/mL | 16 µg/mL | 0.063 µg/mL |  | 16 µg/mL | Non-Toxic |  |  |  |  | Active |  |  |  | 
COc1ccccc1CN1C(=O)c2cc3cccc(OC)c3cc2C1=O | 16 µg/mL | 64 µg/mL | 16 µg/mL | 0.0019 µg/mL |  | 16 µg/mL | Non-Toxic |  |  |  | > 64 µg/mL | Active |  |  | 16 | 
COc1cccc2cc3c(cc12)C(=O)N(C1CCCC1)C3=O | 16 µg/mL | 64 µg/mL | 16 µg/mL | 0.063 µg/mL |  | 16 µg/mL | Non-Toxic |  |  |  |  |  |  |  |  | inactive
